{"source": "ChEMBL document CHEMBL1649256", "about": "“Comparison of assessment of oxygen consumption, Etest, and CLSI M38-A2 broth microdilution methods for evaluation of the susceptibility of Aspergillus fumigatus to posaconazole” (2009)", "format_in_all_cases": "functional", "key": {"Aspergillus fumigatus [1]": {"tested_on": "Aspergillus fumigatus", "assay": "Antimicrobial activity against Aspergillus fumigatus isolate 28 by CLSI M38-A2 broth microdilution method", "in_short": "(§1)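 Reference broth microdilution per CLSI M38-A2. MIC read as absence of visible growth at 48 h. C. parapsilosis ATCC 22019 and C. krusei ATCC 6258 QC strains run in each test session.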"}, "Aspergillus fumigatus [2]": {"tested_on": "Aspergillus fumigatus", "assay": "Antimicrobial activity against Aspergillus fumigatus isolate 2 by oxygen consumption method", "in_short": "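Conidial suspension in RPMI 1640 broth with posaconazole at 0.25 and 2 μg/ml. Tubes agitated 12 h at 37°C in a biological oxygen monitor. Available oxygen was monitored continuously, and the MIC was assigned from the oxygen quantification.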"}, "Aspergillus fumigatus [3]": {"tested_on": "Aspergillus fumigatus", "assay": "Antimicrobial activity against Aspergillus fumigatus isolate 39 after 48 hrs by Etest", "settings": "isolate 39, 48 h", "in_short": "(§2)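 Posaconazole Etest strips on RPMI 1640 agar with 2% glucose, pH 7.0, run per the strip maker's instructions. Incubated at 35°C. MIC read at 24 h and at 48 h, matching the time in each line.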"}, "Aspergillus fumigatus [4]": {"tested_on": "Aspergillus fumigatus", "assay": "Antimicrobial activity against Aspergillus fumigatus isolate 29 after 24 hrs by Etest", "settings": "isolate 29, 24 h", "in_short": "(§3)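 Etest strips on RPMI 1640 agar with 2% glucose, pH 7.0, run per manufacturer's instructions. Incubated at 35°C; MIC read at 24 h.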"}, "Aspergillus fumigatus [5]": {"tested_on": "Aspergillus fumigatus", "assay": "Antimicrobial activity against Aspergillus fumigatus isolate 38 by CLSI M38-A2 broth microdilution method", "in_short": "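CLSI M38-A2 broth microdilution with posaconazole. MIC taken as the lowest concentration with no visible growth at 48 h. C. parapsilosis ATCC 22019 and C. krusei ATCC 6258 were included as QC strains in every run.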"}, "Aspergillus fumigatus [6]": {"tested_on": "Aspergillus fumigatus", "assay": "Antimicrobial activity against Aspergillus fumigatus isolate 21 by CLSI M38-A2 broth microdilution method", "in_short": "as §1"}, "Aspergillus fumigatus [7]": {"tested_on": "Aspergillus fumigatus", "assay": "Antimicrobial activity against Aspergillus fumigatus isolate 50 by oxygen consumption method"}, "Aspergillus fumigatus [8]": {"tested_on": "Aspergillus fumigatus", "assay": "Antimicrobial activity against Aspergillus fumigatus isolate 18 by CLSI M38-A2 broth microdilution method", "in_short": "(§4)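 Posaconazole broth microdilution follows CLSI M38-A2. The MIC is the lowest concentration with no visible growth at 48 h. Candida parapsilosis ATCC 22019 and Candida krusei ATCC 6258 were included as QC strains in every run.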"}, "Aspergillus fumigatus [9]": {"tested_on": "Aspergillus fumigatus", "assay": "Antimicrobial activity against Aspergillus fumigatus isolate 25 by oxygen consumption method", "in_short": "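Conidial suspension in RPMI 1640 broth, 1.5 ml, with two drug concentrations (0.25 and 2 μg/ml). Tubes agitated 12 h at 37°C in a biological oxygen monitor. Available oxygen monitored continuously and quantified to assign the MIC.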"}, "Aspergillus fumigatus [10]": {"tested_on": "Aspergillus fumigatus", "assay": "Antimicrobial activity against Aspergillus fumigatus isolate 36 after 48 hrs by Etest", "settings": "isolate 36, 48 h", "in_short": "as §2"}, "Aspergillus fumigatus [11]": {"tested_on": "Aspergillus fumigatus", "assay": "Antimicrobial activity against Aspergillus fumigatus isolate 45 by oxygen consumption method"}, "Aspergillus fumigatus [12]": {"tested_on": "Aspergillus fumigatus", "assay": "Antimicrobial activity against Aspergillus fumigatus isolate 2 by CLSI M38-A2 broth microdilution method", "in_short": "as §4"}, "Aspergillus fumigatus [13]": {"tested_on": "Aspergillus fumigatus", "assay": "Antimicrobial activity against Aspergillus fumigatus isolate 27 after 24 hrs by Etest", "settings": "isolate 27, 24 h", "in_short": "as §3"}, "Aspergillus fumigatus [14]": {"tested_on": "Aspergillus fumigatus", "assay": "Antimicrobial activity against Aspergillus fumigatus isolate 26 by CLSI M38-A2 broth microdilution method", "in_short": "as §1"}, "Aspergillus fumigatus [15]": {"tested_on": "Aspergillus fumigatus", "assay": "Antimicrobial activity against Aspergillus fumigatus isolate 47 after 48 hrs by Etest", "settings": "isolate 47, 48 h"}, "Aspergillus fumigatus [16]": {"tested_on": "Aspergillus fumigatus", "assay": "Antimicrobial activity against Aspergillus fumigatus isolate 21 after 48 hrs by Etest", "settings": "isolate 21, 48 h", "in_short": "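Etest strips on RPMI 1640 agar with 2% glucose, pH 7.0, run per manufacturer's instructions. Incubated at 35°C; MIC read at 48 h.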"}, "Aspergillus fumigatus [17]": {"tested_on": "Aspergillus fumigatus", "assay": "Antimicrobial activity against Aspergillus fumigatus isolate 3 after 24 hrs by Etest", "settings": "isolate 3, 24 h", "in_short": "as §3"}, "Aspergillus fumigatus [18]": {"tested_on": "Aspergillus fumigatus", "assay": "Antimicrobial activity against Aspergillus fumigatus isolate 18 after 24 hrs by Etest", "settings": "isolate 18, 24 h", "in_short": "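Posaconazole Etest strips placed on RPMI 1640 agar with 2% glucose, pH 7.0, and run per the strip maker's instructions. Incubation at 35°C, with the MIC read at 24 h and at 48 h.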"}}}
{"smiles": "CC[C@@H]([C@H](C)O)n1ncn(-c2ccc(N3CCN(c4ccc(OC[C@@H]5CO[C@@](Cn6cncn6)(c6ccc(F)cc6F)C5)cc4)CC3)cc2)c1=O", "note": "[POSACONAZOLE]", "values": [{"measurement": "MIC", "setting": "Aspergillus fumigatus [1]", "value": 0.25, "unit": "µg/mL"}, {"measurement": "MIC", "setting": "Aspergillus fumigatus [2]", "value": "≥ 0.5", "unit": "µg/mL"}, {"measurement": "MIC", "setting": "Aspergillus fumigatus [3]", "value": 2, "unit": "µg/mL"}, {"measurement": "MIC", "setting": "Aspergillus fumigatus [4]", "value": 0.25, "unit": "µg/mL"}, {"measurement": "MIC", "setting": "Aspergillus fumigatus [5]", "value": 0.125, "unit": "µg/mL"}, {"measurement": "MIC", "setting": "Aspergillus fumigatus [6]", "value": 0.125, "unit": "µg/mL"}, {"measurement": "MIC", "setting": "Aspergillus fumigatus [7]", "value": "≤ 0.25", "unit": "µg/mL"}, {"measurement": "MIC", "setting": "Aspergillus fumigatus [8]", "value": 0.125, "unit": "µg/mL"}, {"measurement": "MIC", "setting": "Aspergillus fumigatus [9]", "value": "≤ 0.25", "unit": "µg/mL"}, {"measurement": "MIC", "setting": "Aspergillus fumigatus [10]", "value": 0.06, "unit": "µg/mL"}, {"measurement": "MIC", "setting": "Aspergillus fumigatus [11]", "value": "≥ 0.5", "unit": "µg/mL"}, {"measurement": "MIC", "setting": "Aspergillus fumigatus [12]", "value": 0.5, "unit": "µg/mL"}, {"measurement": "MIC", "setting": "Aspergillus fumigatus [13]", "value": 0.125, "unit": "µg/mL"}, {"measurement": "MIC", "setting": "Aspergillus fumigatus [14]", "value": 0.125, "unit": "µg/mL"}, {"measurement": "MIC", "setting": "Aspergillus fumigatus [15]", "value": "≤ 0.03", "unit": "µg/mL"}, {"measurement": "MIC", "setting": "Aspergillus fumigatus [16]", "value": 0.25, "unit": "µg/mL"}, {"measurement": "MIC", "setting": "Aspergillus fumigatus [17]", "value": 1, "unit": "µg/mL"}, {"measurement": "MIC", "setting": "Aspergillus fumigatus [18]", "value": 0.125, "unit": "µg/mL"}]}
